Key:
[1] = Lipophilicity, log D of the compound at pH 7.4; assay type: physicochemical; conditions: buffer
[2] = molecular target: Translocator protein (Rattus norvegicus, UniProt P16257); experiment: Displacement of [3H]PK11195 from TSPO receptor in Wistar rat heart homogenate after 15 mins; assay type: tissue-based
[3] = Ratio of drug uptake in striatum in Sprague-Dawley rat at 1 to 3 MBq, iv after 2 mins to drug uptake in striatum in Sprague-Dawley rat at 1 to 3 MBq, iv after 30 mins; conditions: in vivo
[4] = Ratio of drug uptake in olfactory bulb to striatum in Sprague-Dawley rat at 1 to 3 MBq, iv after 30 mins by gamma counting; conditions: in vivo, 0.5 h
[5] = Metabolic stability in Sprague-Dawley rat brain assessed as compound remaining at 1 to 3 MBq, iv after 60 mins by HPLC analysis; assay type: ADME, organism-based; conditions: read-out: Stability
Summary of the method: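 Radiotracer was injected iv into rats. Brain and plasma were sampled at 10, 30 and 60 min post injection to follow metabolic fate. Brain radioactivity at 60 min is expressed as % parent tracer remaining.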

[6] = system: Brain; experiment: Biodistribution in Sprague-Dawley rat whole brain at 1 to 3 MBq, iv after 2 mins by gamma counting; assay type: ADME, organism-based; conditions: in vivo
Summary of the method: (§1)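 Tracer formulated in Dulbecco's PBS and given iv, about 1–3 MBq at 10 MBq/mL, under 4% isoflurane, to naive rats (n = 3). Animals were killed at set times after injection. Brain was dissected into regions including striatum and olfactory bulbs, and activity was counted by gamma counter. Values are % id/g, and regional ratios were taken between times or regions.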

[7] = system: Rattus norvegicus; experiment: Biodistribution in Sprague-Dawley rat olfactory bulbs at 1 to 3 MBq, iv after 30 mins by gamma counting; assay type: ADME, organism-based, Olfactory bulb; conditions: in vivo, 0.5 h; summary of the method: as §1
[8] = Metabolic stability in Sprague-Dawley rat brain assessed as compound remaining at 1 to 3 MBq, iv after 30 mins by HPLC analysis; assay type: ADME, organism-based; conditions: read-out: Stability

Sequence of Translocator protein (P16257 whole entry, looked up): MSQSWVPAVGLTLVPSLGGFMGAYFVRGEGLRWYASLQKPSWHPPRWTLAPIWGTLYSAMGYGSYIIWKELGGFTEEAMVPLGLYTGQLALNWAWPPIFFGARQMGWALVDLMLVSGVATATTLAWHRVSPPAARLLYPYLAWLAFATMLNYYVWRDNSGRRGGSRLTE

Row | logD [1] | Ki [2] [nM] | Ratio [3] | Ratio [4] | remaining at 1 h [5] [%] | Drug uptake [6] [% ID/g] | Drug uptake [7] [% ID/g] | remaining at 0.5 h [8] [%] | SMILES
1 | 2.41 | 5.5 | – | – | – | – | – | – | CCN(CC)C(=O)C1CCCc2c1c1ccc(OC)cc1n2CCF (racemic)
2 | 2.71 | 1.9 | – | – | – | – | – | – | CCN(CC)C(=O)C1CCCc2c1c1cc(OC)ccc1n2CCF (racemic)
3 | – | – | 4.25 | 3.88 | 76 | 0.39 | 0.31 | – | CCN(CC)C(=O)C1CCCc2c1c1cc(OC)ccc1n2CC[18F] (stereo not drawn)
4 | 2.42 | 1.3 | – | – | – | – | – | – | CN(Cc1ccccc1)C(=O)C1CCCc2c1c1ccccc1n2CCF (racemic)
5 | 2.98 | 0.7 | – | – | – | – | – | – | CCCN(CCC)C(=O)C1CCCc2c1c1ccccc1n2CCF (racemic)
6 | 2.2 | 4 | – | – | – | – | – | – | CC(C)N(C)C(=O)C1CCCc2c1c1ccccc1n2CCF (racemic)
7 | – | – | 4.54 | 3.18 | 74 | 0.53 | 0.35 | – | CC(C)N(C)C(=O)C1CCCc2c1c1ccccc1n2CC[18F] (stereo not drawn)
8 | 2.38 | 1.5 | – | – | – | – | – | – | CCN(CC)C(=O)C1CCCc2c1c1cc(OC)c(F)cc1n2CCF (racemic)
9 | – | – | 5.38 | 4.13 | 79 | 0.45 | 0.33 | – | O=C(C1CCCc2c1c1ccccc1n2CC[18F])N1CCCCCC1 (stereo not drawn)
10 | – | – | – | – | 100 | 0.28 | 0.21 | – | CCC(C)N([11CH3])C(=O)c1cc2ccccc2c(-c2ccccc2Cl)n1 (stereo not drawn)
11 | 2.72 | 8.23 | – | – | – | – | – | – | CC(C)N(C)C(=O)C1CCCc2c1c1cc(F)ccc1n2CCF (racemic)
12 | – | – | – | – | 94 | 0.53 | 0.45 | – | CCN(CC)C(=O)[C@H]1CCCc2c1c1c(OC)cccc1n2CC[18F]
13 | 2.53 | 18.3 | – | – | – | – | – | – | O=C(C1CCCc2c1c1ccccc1n2CCF)N1CCCCC1 (racemic)
14 | 2.95 | 2.4 | – | – | – | – | – | – | CCN(CC)C(=O)C1CCCc2c1c1c(OC)cccc1n2CCF (racemic)
15 | – | – | – | – | 93 | 0.5 | 0.51 | – | CCN(CC)C(=O)C1CCCc2c1c1c(F)cccc1n2CC[18F] (stereo not drawn)
16 | 2.78 | 5.4 | – | – | – | – | – | – | CCN(CC)C(=O)C1CCCc2c1c1ccccc1n2CCF (racemic)
17 | – | – | 4.08 | 3.25 | 62 | 0.53 | 0.39 | – | CCN(CC)C(=O)C1CCCc2c1c1ccccc1n2CC[18F] (stereo not drawn)
18 | – | – | 1.8 | 1.92 | – | 0.52 | 0.48 | – | CCN(CC)C(=O)C1CCCc2c1c1ccc(F)cc1n2CC[18F] (stereo not drawn)
19 | 2.28 | 1.7 | – | – | – | – | – | – | CC(C)N(C(=O)C1CCCc2c1c1ccccc1n2CCF)C(C)C (racemic)
20 | – | – | 2.39 | 2.2 | – | 0.49 | 0.4 | – | CCCN(CCC)C(=O)C1CCCc2c1c1ccccc1n2CC[18F] (stereo not drawn)
21 | – | – | 5.11 | 2.78 | 43 | 0.48 | 0.25 | – | CC(C)N(C(=O)C1CCCc2c1c1ccccc1n2CC[18F])C(C)C (stereo not drawn)
22 | – | – | 3.5 | 2.5 | – | 0.39 | 0.25 | – | CCCN(C)C(=O)C1CCCc2c1c1ccccc1n2CC[18F] (stereo not drawn)
23 | 1.99 | 2.2 | – | – | – | – | – | – | CCCN(C)C(=O)C1CCCc2c1c1ccccc1n2CCF (racemic)
24 | 3.1 | 1.45 | – | – | – | – | – | – | CN(Cc1ccccc1)C(=O)C1CCCc2c1c1cc(F)ccc1n2CCF (racemic)
25 | 2.47 | 28.6 | – | – | – | – | – | – | O=C(NCc1ccccc1)C1CCCc2c1c1ccccc1n2CCF (racemic)
26 | – | 0.38 | – | – | – | – | – | – | CCCN(CC)C(=O)C1CCCc2c1c1ccccc1n2CCF (racemic)

Row | logD [1] | Ki [2] [nM] | Ratio [3] | Ratio [4] | remaining at 1 h [5] [%] | Drug uptake [6] [% ID/g] | Drug uptake [7] [% ID/g] | remaining at 0.5 h [8] [%] | SMILES
27 | – | – | – | – | 83 | 0.51 | 0.25 | – | O=C(C1CCCc2c1c1ccccc1n2CC[18F])N1CCCCC1 (stereo not drawn)
28 | 2.56 | 3.1 | – | – | – | – | – | – | CCOc1ccc2c(c1)c1c(n2CCF)CCCC1C(=O)N(CC)CC (racemic)
29 | – | – | – | – | 84 | 0.56 | 0.41 | – | CCN(CC)C(=O)C1CCCc2c1c1cc(F)ccc1n2CC[18F] (stereo not drawn)
30 | 2.35 | 4.4 | – | – | – | – | – | – | O=C(C1CCCc2c1c1ccccc1n2CCF)N1CCCCCC1 (racemic)
31 | 1.7 | 502 | – | – | – | – | – | – | CN(C)C(=O)C1CCCc2c1c1ccccc1n2CCF (racemic)
32 | – | – | – | – | 90 | 0.52 | 0.36 | – | CCN(CC)C(=O)C1CCCc2c1c1c(OC)cccc1n2CC[18F] (racemic)
33 | – | – | 1.77 | 2.09 | – | 0.45 | 0.46 | – | CCCN(CC)C(=O)C1CCCc2c1c1ccccc1n2CC[18F] (stereo not drawn)
34 | – | – | 4.17 | 3.5 | – | 0.29 | 0.21 | – | CCN(CC)C(=O)C1CCCc2c1c1cc(OC)c(F)cc1n2CC[18F] (stereo not drawn)
35 | 1.7 | 135 | – | – | – | – | – | – | CCN(CC)C(=O)C1CCCc2c1c1cc(O)ccc1n2CCF (racemic)
36 | 2.18 | 503 | – | – | – | – | – | – | O=C(C1CCCc2c1c1ccccc1n2CCF)N1CCCC1 (racemic)
37 | 1.53 | 607 | – | – | – | – | – | – | O=C(C1CCCc2c1c1ccccc1n2CCF)N1CCOCC1 (racemic)
38 | – | 1.05 | – | – | – | – | – | – | CCN(CC)C(=O)C1CCCc2c1c1ccc(F)cc1n2CCF (racemic)
39 | – | – | 4.3 | 3.4 | 76 | 0.48 | 0.34 | – | CCN(Cc1ccccc1)C(=O)C1CCCc2c1c1ccccc1n2CC[18F] (stereo not drawn)
40 | – | – | – | – | – | 0.53 | 0.23 | – | CCN(CC)C(=O)[C@@H]1CCCc2c1c1c(OC)cccc1n2CC[18F]
41 | 1.95 | 4.34 | – | – | – | – | – | – | CCN(CC)C(=O)C1CCCc2c1c1c(OC)cc(OC)cc1n2CCF (racemic)
42 | – | – | 3 | 2.78 | – | 0.33 | 0.25 | – | CCN(CC)C(=O)C1CCCc2c1c1cc(F)c(OC)cc1n2CC[18F] (stereo not drawn)
43 | – | – | 4 | 4.33 | – | 0.36 | 0.39 | – | CCN(CC)C(=O)C1CCCc2c1c1ccc(OC)cc1n2CC[18F] (stereo not drawn)
44 | 2.13 | 0.7 | – | – | – | – | – | – | CCCCCCN(CCCCCC)C(=O)C1CCCc2c1c1ccccc1n2CCF (racemic)
45 | 2.37 | 3.8 | – | – | – | – | – | – | CCN(CC)C(=O)C1CCCc2c1c1cc(F)ccc1n2CCF (racemic)
46 | – | – | – | – | – | 0.34 | 0.12 | – | O=C(C1CCCc2c1c1ccccc1n2CC[18F])N1CCCC1 (stereo not drawn)
47 | – | – | 3 | 2.5 | – | 0.33 | 0.25 | – | CCOc1ccc2c(c1)c1c(n2CC[18F])CCCC1C(=O)N(CC)CC (stereo not drawn)
48 | – | 0.67 | 2.16 | 1.42 | – | – | 0.17 | 95 | CCN(CC)C(=O)C1Sc2ccccc2-c2c1c1ccccc1n2CCF (stereo not drawn)
49 | – | – | 0.44 | 1.11 | – | 0.06 | 0.1 | – | CCCCCCN(CCCCCC)C(=O)C1CCCc2c1c1ccccc1n2CC[18F] (stereo not drawn)
50 | 2.84 | 0.73 | – | – | – | – | – | – | CCN(Cc1ccccc1)C(=O)C1CCCc2c1c1ccccc1n2CCF (racemic)
51 | – | – | 4.7 | 3.4 | 81 | 0.55 | 0.34 | – | CN(Cc1ccccc1)C(=O)C1CCCc2c1c1ccccc1n2CC[18F] (stereo not drawn)
52 | 2.08 | 3.1 | – | – | – | – | – | – | CCN(CC)C(=O)C1CCCc2c1c1cc(F)c(OC)cc1n2CCF (racemic)

Row | SMILES | logD [1] | Ki [2] [nM] | Ratio [3] | Ratio [4] | remaining at 1 h [5] [%] | Drug uptake [6] [% ID/g] | Drug uptake [7] [% ID/g] | remaining at 0.5 h [8] [%]
53 | COc1ccc(OC)c(CN(C(=O)CF)c2ccccc2Oc2ccccc2)c1 | – | – | – | – | 91 | – | – | –
54 | COc1ccc(OC)c(CN(C(=O)C[18F])c2ccccc2Oc2ccccc2)c1 | – | – | – | – | – | 0.74 | 0.49 | –
